Data on one compound can be found in ChEMBL document CHEMBL1255444, “In vitro antibacterial activities of JNJ-Q2, a new broad-spectrum fluoroquinolone” (Antimicrob Agents Chemother, 2010).

Holding throughout (assay type): functional
Experiment [1] concerns Staphylococcus aureus. Kind of experiment: Antibacterial activity against methicillin-resistant Staphylococcus aureus isolate OC11223 assessed as log reduction in bacterial growth at 2 times MIC measured at 24 hrs by time-kill assay. The gist of the method: (§1)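 Overnight MRSA cultures were diluted into fresh cation-adjusted Mueller-Hinton broth to about 5 × 10^6 CFU/ml. […] Samples were plated serially diluted on trypticase soy agar, and CFU were counted after 20-24 h at 37°C. Value is the log10 decrease at 24 h from the starting inoculum; detection limit 100 CFU.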

The test system of experiment [2] is Streptococcus pneumoniae. As to the kind of experiment: Antibacterial activity against Streptococcus pneumoniae isolate OC6585 assessed as log reduction in bacterial growth at 2 times MIC measured at 6 hrs by time-kill assay. The gist of the method:
(§2)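 Drug was diluted from 50× stocks made in water or acidified water. Samples were taken at 6 and 24 h and serially diluted onto TSA-5% sheep blood plates. Plates were incubated 20–24 h at 37°C in 5% CO2 before counting CFU. Log10 titer change is given relative to the starting inoculum.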

The subject of experiment [3] is Streptococcus pneumoniae. As to the kind of experiment: Antibacterial activity against Streptococcus pneumoniae OC6755 harboring gyrA S81F and parC S79Y mutant gene by agar dilution method. The gist of the method: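 MICs for the resistance-selection studies were determined by CLSI agar dilution on Mueller-Hinton medium. For S. pneumoniae the medium was supplemented with 5% lysed horse blood. For MRSA fluctuation-assay strains an arithmetic agar dilution scheme was used for a more precise MIC.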

For another experiment, the system named is Serratia marcescens. Kind of experiment: Antibacterial activity against Serratia marcescens by broth microdilution method. The gist of the method: (§3)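 MICs by CLSI M07-A7 broth microdilution in cation-adjusted Mueller-Hinton medium. For S. pneumoniae the medium was supplemented with 5% lysed horse blood. CLSI quality control strains were run alongside as appropriate.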
A general note: Broth dilution looks for growth in wells or tubes with falling amounts of substance.

The subject of experiment [4] is Staphylococcus epidermidis. As to the kind of experiment: Antibacterial activity against methicillin-susceptible Staphylococcus epidermidis by broth microdilution method.
The subject of experiment [5] is Streptococcus pneumoniae. Kind of experiment: Antibacterial activity against Streptococcus pneumoniae isolate OC5462 assessed as log reduction in bacterial growth at 4 times MIC measured at 6 hrs by time-kill assay. The gist of the method:
as §2

For experiment [6], the system named is Streptococcus pneumoniae. As to the kind of experiment: Antibacterial activity against Streptococcus pneumoniae isolate OC6608 assessed as log reduction in bacterial growth at 2 times MIC measured at 6 hrs by time-kill assay. The gist of the method: as §2
Another experiment deals with Proteus mirabilis. Kind of experiment: Antibacterial activity against Proteus mirabilis by broth microdilution method. The gist of the method:
as §3

The test system of experiment [7] is Staphylococcus aureus. As to the kind of experiment: Antibacterial activity against methicillin-resistant Staphylococcus aureus isolate OC11521 harboring gyrA S84L/S85P, parC E84G mutant gene assessed as log reduction in bacterial growth at 4 times MIC measured at 24 hrs by time-kill assay. The gist of the method: as §1
Experiment [8] deals with Staphylococcus aureus. As to the kind of experiment: Antibacterial activity against methicillin-resistant Staphylococcus aureus isolate OC11521 harboring gyrA S84L/S85P, parC E84G mutant gene assessed as log reduction in bacterial growth at 2 times MIC measured at 24 hrs by time-kill assay. The gist of the method: as §1
Experiment [9] deals with Streptococcus pneumoniae. As to the kind of experiment: Antibacterial activity against Streptococcus pneumoniae isolate OC6608 assessed as log reduction in bacterial growth at 4 times MIC measured at 6 hrs by time-kill assay. The gist of the method: as §2
For experiment [10], the system named is Streptococcus pneumoniae. As to the kind of experiment: Antibacterial activity against Streptococcus pneumoniae isolate OC6610 assessed as log reduction in bacterial growth at 4 times MIC measured at 6 hrs by time-kill assay. The gist of the method:
as §2

For another experiment, the system named is Pseudomonas aeruginosa. Kind of experiment: Antibacterial activity against Pseudomonas aeruginosa ATCC 27853 by broth microdilution method. The gist of the method: as §3
The subject of another experiment is Providencia stuartii. As to the kind of experiment: Ratio of Levofloxacin MIC90 to compound MIC90 for Providencia stuartii.
For experiment [11], the system named is Staphylococcus aureus. As to the kind of experiment: Antibacterial activity against methicillin-resistant Staphylococcus aureus isolate OC12501 by broth microdilution method. The gist of the method:
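CLSI M07-A7 broth microdilution MIC. Medium was cation-adjusted Mueller-Hinton broth. For S. pneumoniae it was Mueller-Hinton supplemented with 5% lysed horse blood. CLSI quality-control strains were included as appropriate.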

The test system of experiment [12] is Staphylococcus aureus. As to the kind of experiment: Antibacterial activity against methicillin-resistant Staphylococcus aureus isolate OC2838 assessed as log reduction in bacterial growth at 4 times MIC measured at 24 hrs by time-kill assay. The gist of the method:
as §1

Experiment [13] concerns Staphylococcus aureus. As to the kind of experiment: Antibacterial activity against methicillin-resistant Staphylococcus aureus isolate OC11696 assessed as log reduction in bacterial growth at 2 times MIC measured at 24 hrs by time-kill assay. The gist of the method:
as §1

The term MIC denotes the lowest concentration found to suppress growth. A word on the MIC50: it is the lowest concentration that inhibits either 50% of growth or 50% of the strains tested, depending on the study. A high value points to lower susceptibility. For orientation: MIC90 means the lowest concentration that inhibits either 90% of growth or 90% of the strains tested, depending on the study. A low value points to greater potency.

Molecules are shown by their SMILES. ≈ marks a conversion by molar mass, not a printed value.

With `COc1c(N2CCC/C(=C(\F)CN)C2)c(F)cc2c(=O)c(C(=O)O)cn(C3CC3)c12` [ACORAFLOXACIN], the deltalog10CFU/ml was 2.5 with Staphylococcus aureus [1]; 3.9 in the experiment on Streptococcus pneumoniae [2]; 3.4 in the experiment with Streptococcus pneumoniae [5]; 3.8 in the experiment with Streptococcus pneumoniae [6]; 2.3 with Staphylococcus aureus [7]; 2.3 in the experiment on Staphylococcus aureus [8]. For the same compound, the deltalog10CFU/ml is recorded as 4.7 in the experiment with Streptococcus pneumoniae [9], 3.5 in the experiment with Streptococcus pneumoniae [10], 4.5 with Staphylococcus aureus [12] and 6.5 in the experiment with Staphylococcus aureus [13]. The results for the MIC in the experiment with Streptococcus pneumoniae [3] and against Staphylococcus aureus [11] were 0.12 µg/mL (≈ 0.286 µM) and 0.06 µg/mL (≈ 0.143 µM), respectively. Further, the MIC50 with Serratia marcescens turned out to be 0.5 µg/mL (≈ 1.19 µM); in [4], 0.015 µg/mL (≈ 0.0358 µM); in the experiment on Proteus mirabilis it was 0.25 µg/mL (≈ 0.596 µM); with Pseudomonas aeruginosa, 1 µg/mL (≈ 2.38 µM). Besides, the MIC90 in the experiment with Serratia marcescens was 1 µg/mL (≈ 2.38 µM); in experiment [4], 0.015 µg/mL (≈ 0.0358 µM); with Proteus mirabilis, 0.5 µg/mL (≈ 1.19 µM); in the experiment with Pseudomonas aeruginosa it was 2 µg/mL (≈ 4.77 µM). Besides, in the experiment on Providencia stuartii, the Ratio amounted to 16.
